The values that follow come from ChEMBL document CHEMBL1132405, “Synthesis and SAR of 1-alkyl-2-phenylethylamine derivatives designed from N,N-dipropyl-4-methoxy-3-(2-phenylethoxy)phenylethylamine to discover sigma(1) ligands” (J Med Chem, 1999).

In test [1] the target is D(2) dopamine receptor (Rattus norvegicus, UniProt P61169). As to the kind of experiment: In vitro binding affinity at Dopamine receptor D2 of rat striatal membranes by [3H]-raclopride displacement.
Test [2] is described as follows: (§1) In vitro binding affinity at Sigma opioid receptor type 1 on guinea pig brain membranes by [3H]pentazocine displacement. Details: species or system Membrane.
Test [3] can be described thus: as §1. More on the design: species or system Membrane. In outline: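 IC50 from displacement curves at 10 concentrations of each compound, each run in duplicate. Values are means of 1–3 separate experiments, with variation between experiments below 15%.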
This is another data set of the same source.

Bounds are passed on as bounds.

Sequence of D(2) dopamine receptor (P61169 whole entry): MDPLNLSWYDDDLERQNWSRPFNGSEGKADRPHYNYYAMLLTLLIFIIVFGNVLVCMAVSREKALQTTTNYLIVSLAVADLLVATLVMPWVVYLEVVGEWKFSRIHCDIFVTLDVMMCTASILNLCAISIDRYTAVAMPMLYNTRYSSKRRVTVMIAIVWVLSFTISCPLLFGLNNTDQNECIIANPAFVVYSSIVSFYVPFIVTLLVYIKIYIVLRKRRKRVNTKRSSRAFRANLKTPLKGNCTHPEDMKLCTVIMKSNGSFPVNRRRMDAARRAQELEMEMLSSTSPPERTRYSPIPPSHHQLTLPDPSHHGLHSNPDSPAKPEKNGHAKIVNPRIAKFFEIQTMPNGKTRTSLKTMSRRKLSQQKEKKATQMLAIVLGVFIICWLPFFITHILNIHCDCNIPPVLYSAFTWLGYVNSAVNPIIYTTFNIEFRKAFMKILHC

Consider `COc1ccc(CCN2CCCC2)cc1OCCc1ccccc1`, for which the IC50 in test [1] was greater than 1000 nM.
As for `CCCNC(CC)Cc1ccc(OC)c(OCCc2ccccc2)c1` (stereo unspecified), the 50% inhibitory concentration (IC50) is greater than 1000 nM in test [1] and 1.8 nM in test [2].
The molecule `CCCN(CCC)C(CC)Cc1ccc(OC)c(OCCc2ccccc2)c1` (stereo unspecified) showed an IC50 in test [1] greater than 1000 nM.
For the molecule `CCCNC(CCC)Cc1ccc(OC)c(OCCc2ccccc2)c1` (stereo unspecified), the IC50 is greater than 1000 nM in test [1] and 4.1 nM in test [2].
The corresponding values for `CCCCC(Cc1ccc(OC)c(OCCc2ccccc2)c1)NCCC` (stereo unspecified) [listing 1 of 2 here] are greater than 1000 nM and 1.9 nM.
As to `CCCCCCC(Cc1ccc(OC)c(OCCc2ccccc2)c1)NCCC` (stereo unspecified), the values for the IC50 in test [1] and in test [2] were greater than 1000 nM and 8.1 nM, respectively.
As for `CCCC(Cc1ccc(OC)c(OCCc2ccccc2)c1)N(CCC)CCC` (stereo unspecified), the IC50 was greater than 1000 nM in test [1] and 8.2 nM in test [2].
As to `CCCN(CCC)CCc1ccc(OC)c(OCCc2ccccc2)c1`, the IC50 in test [1] was greater than 1000 nM; in test [3], 1.5 nM.
For the molecule `CCCCC(Cc1ccc(OC)c(OCCc2ccccc2)c1)NCCC` (stereo unspecified) [listing 2 of 2 here], the IC50 in test [2] was found to be 34 nM.
As to `COc1ccc(CCN)cc1OCCc1ccccc1`, in test [1], the IC50 is greater than 1000 nM.
In turn, `CCCNCCc1ccc(OC)c(OCCc2ccccc2)c1` displayed an IC50 in test [1] greater than 1000 nM.
`CCCCCC(Cc1ccc(OC)c(OCCc2ccccc2)c1)NCCC` (stereo unspecified): the figures for the IC50 in test [1] and in test [2] were greater than 1000 nM and 2.2 nM, respectively.
The corresponding values for `CCCNC(CCC(C)C)Cc1ccc(OC)c(OCCc2ccccc2)c1` (single isomer, unassigned; (-)) are greater than 1000 nM and 0.5 nM.
The like results for `CCCCC(Cc1ccc(OC)c(OCCc2ccccc2)c1)NCCC` (single isomer, unassigned; (-)) were, in that order, greater than 1000 nM and 0.7 nM.
`CCCNC(CCC(C)C)Cc1ccc(OC)c(OCCc2ccccc2)c1` (stereo in doubt; 6i(+)) returned an IC50 in test [2] of 22 nM.
As to `CCCNC(CCC(C)C)Cc1ccc(OC)c(OCCc2ccccc2)c1` (stereo in doubt; 6i), the IC50 in test [1] is greater than 1000 nM; in test [2], 1.6 nM.
